KCNQ1 act = potentiators or activators of KCNQ1 channel, primary screen, cell-based, thallium flux, high-throughput; CHO-K1 KCNQ1, thallium flux FluxOR fluorescence; active compounds read high; AID 2648, 2010; Potassium voltage-gated channel subfamily KQT member 1 (Homo sapiens), P51787; B-score at 10 µM; 310,000 tested, 0.35% active;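 active = fluorescence ratio B-score, a plate-corrected score, at least three library SD, with initial intensity B-score within 5 SD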
Target sequence (P51787 whole entry, looked up): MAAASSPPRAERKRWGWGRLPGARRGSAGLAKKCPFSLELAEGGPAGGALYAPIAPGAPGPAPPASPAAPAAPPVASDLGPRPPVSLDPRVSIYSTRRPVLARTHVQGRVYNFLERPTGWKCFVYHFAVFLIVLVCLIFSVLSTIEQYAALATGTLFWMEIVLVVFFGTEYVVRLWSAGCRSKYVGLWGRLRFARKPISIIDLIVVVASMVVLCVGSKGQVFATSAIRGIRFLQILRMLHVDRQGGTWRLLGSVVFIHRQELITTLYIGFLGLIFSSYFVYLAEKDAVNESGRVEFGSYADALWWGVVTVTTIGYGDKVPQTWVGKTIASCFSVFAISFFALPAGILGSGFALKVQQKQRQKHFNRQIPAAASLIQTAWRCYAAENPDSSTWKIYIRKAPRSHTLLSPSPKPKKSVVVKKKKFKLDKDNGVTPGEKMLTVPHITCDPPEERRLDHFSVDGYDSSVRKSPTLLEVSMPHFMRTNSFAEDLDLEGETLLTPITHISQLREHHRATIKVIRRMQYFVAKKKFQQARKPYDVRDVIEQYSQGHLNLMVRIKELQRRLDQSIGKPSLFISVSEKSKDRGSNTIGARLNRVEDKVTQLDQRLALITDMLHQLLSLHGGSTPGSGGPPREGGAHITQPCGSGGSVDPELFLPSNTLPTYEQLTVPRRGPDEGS
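Assay system: CHO-K1 cells stably expressing KCNQ1. Medium: assay buffer for compound exposure, DMSO matched across wells. Timing: 37 °C overnight plating, 90-min dark dye load, 20-min compound pretreatment. Signal: kinetic FluxOR fluorescence, 10 s baseline plus 110 s post-stimulus.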
hERG rescue = hERG rescue from dofetilide block, primary screen, cell-based, CHO-hERG, FluxOR thallium flux, dofetilide IC70; dofetilide IC70 present; activation (rescue from dofetilide block), less the hit threshold, % at 10 µM; 310,000 tested, 0.51% active;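 active = activation above the mean of controls blocked by dofetilide plus 5 SD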;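 note: thallium influx through hERG after potassium depolarization seen as dye fluorescence rise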
KCNQ1 inh = inhibitors of human KCNQ1 channel, primary screen, cell-based, thallium flux, high-throughput; CHO-K1 KCNQ1, FluxOR thallium flux fluorescence; active compounds read high; B-score at 10 µM; 310,000 tested, 1.3% active; AID 2642, 2010;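 active = compounds whose thallium flux B-score, printed positive for inhibition, exceeds three library SD while starting fluorescence stays within three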;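 note: channel opened by potassium depolarization with thallium stimulus after 20 min compound exposure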
KCNK3 inh = human KCNK3 channel inhibitors, primary screen, CHO cells, FluxOR thallium flux, B-score; B-score at 10 µM; Potassium channel subfamily K member 3 (Homo sapiens), O14649; FluxOR fluorescence; active compounds read low; 340,000 tested, 0.84% active; AID 602410, 2012;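 active = B-score under library mean minus 4 SD, starting fluorescence ratio at most library mean plus 5 SD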;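 note: more negative B-score means stronger inhibition of thallium flux through KCNK3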
KCNK9 inh = KCNK9 potassium channel inhibitors, primary screen, HEK293 cells, thallium flux. Potassium channel subfamily K member 9 (Homo sapiens), Q9NPC2. FluxOR thallium flux fluorescence; active compounds read low. B-score at 10 µM. 310,000 tested, 1.2% active. AID 488922, 2010;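 active = ratio B-score over 3 SD below the library mean, with starting fluorescence within 5 SD of its mean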;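 note: negative B-score means less thallium flux so channel inhibition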
KCNK9 block conf = KCNK9 potassium channel inhibitors, confirmation, HEK293 cells, thallium flux, duplicate. inhibition, % at 10 µM. FluxOR thallium flux fluorescence. shares compounds with KCNK9 inh. AID 492992, 2010. 4,900 tested, 43% active;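 active = thallium signal inhibited by more than 5 SD of the compound-free buffer control wells, on both duplicate plates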;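 note: 0% = assay buffer control wells without compound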
Kir21 sel = mouse Kir2.1 channel inhibition, confirmation, selectivity assay for KCNK9 modulator project, cell-based, HEK293, thallium flux; shares compounds with KCNK9 inh; Kir2.1 cells, FluxOR thallium flux fluorescence; inhibition, % at 10 µM; 4,900 tested, 4% active; AID 492993, 2010;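 active = thallium signal drop more than 5 SD beyond the mean of the no-compound control wells, seen in both duplicate plates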;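 note: signal is fluorescence rise after thallium addition divided by baseline fluorescence; plate controls were assay buffer only for no effect and full block by chlorpromazine control for full effect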
HEK293 Tl ctr = thallium flux in non-induced HEK293 cells, confirmation, counter-screen for KCNK9 inhibitor project, cell-based, second counter screen, non-induced KCNK9-HEK293; shares compounds with KCNK9 inh; FluxOR thallium flux; inhibition, % at 10 µM; 4,900 tested, 40% active; AID 492997, 2010;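 active = thallium signal drop beyond 5 SD of the untreated control mean, on both duplicate plates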;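 note: plate controls were buffer only IC0 wells for no effect and SID17386958 at its maximal inhibitory level for full effect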
* = called active by the depositor; i = inactive; x = not tested or not shown. Rows were chosen to be rich in hits. Some 3.1% of all compounds tested hit in one or more screens of this group.

SMILES | KCNQ1 act | hERG rescue | KCNQ1 inh | KCNK3 inh | KCNK9 inh | KCNK9 block conf | Kir21 sel | HEK293 Tl ctr
CC1CCCC(NC(=O)COC(=O)/C=C/c2ccc(F)cc2)C1C (stereo not given) | x | x | x | i | x | x | x | x
O=C(NCCc1ccccc1)c1oc2ccccc2c1COc1ccccc1 | i | -13.7 | 6* | i | i | i | i | i
OC(COC(c1ccccc1)c1ccccc1)CN1CCN(c2cccc(Cl)c2)CC1 (stereo not given) | i | -12.0 | i | i | i | i | i | i
COc1ccc(NC(=O)c2oc3ccccc3c2NC(=O)c2ccco2)cc1 | i | -1.1 | i | i | -9.06* | i | i | i
CC1(C)CC(=O)C/C(=N\NC(=S)NCc2ccccc2)C1 | i | -7.7 | i | i | i | x | x | x
OC(COc1ccc(Cl)cc1)CN1CCN(c2cccc(Cl)c2)CC1 (stereo not given) | i | -19.9 | i | i | i | i | i | i
CCOC(=O)C(C(C)=O)c1c(Br)c(O)c(O)c2c(C(=O)c3ccc(C)cc3)coc12 (stereo not given) | i | -8.5 | 9* | i | -14.9* | 70.5%* | i | 46.5%*
NS(=O)(=O)c1ccc(CCNC(=O)C2CCN(S(=O)(=O)c3ccc(Br)s3)CC2)cc1 | i | -6.0 | i | i | i | x | x | x
Cc1ccc(Cl)c(N/C=C/C(=O)c2ccccc2)c1 | i | -1.0 | i | i | -14.8* | 70.0%* | i | 38.5%*
Cc1c(N2C(=O)/C(=C/c3ccccc3)SC2=S)c(=O)n(-c2ccccc2)n1C | i | -7.6 | i | i | i | i | i | i
CCCCc1cc(O)c(CCCC)c(O)c1 | i | -3.2 | i | i | -11.5* | 64.5%* | i | 35.5%*
Cc1ccc(CNC(=O)C2CCC(=O)N(CC3CCCCC3)C2)o1 (stereo not given) | i | -12.5 | i | i | i | x | x | x
CCC1C(=O)CC(c2ccco2)NC1c1ccco1 (stereo not given) | i | -4.8 | i | i | i | x | x | x
Cc1ccc(SCCNC(=S)Nc2ccc(C)cc2C)cc1 | i | 0.2 | i | i | i | i | i | i
CC(=O)N(C)c1ccc(NC(=O)Nc2ccc(C)c(C)c2)cc1 | i | -34.6 | i | i | i | x | x | x
CCCCNC(=O)COn1nnc2ccc(S(=O)(=O)N3CCOCC3)cc21 | i | -10.2 | i | i | i | x | x | x
CCOC(=O)Cn1c(=NC(=O)CSC(C)=O)sc2cc(F)ccc21 | i | -13.1 | i | i | -8.6* | 63.0%* | i | 33.0%*
O=C(Nc1ncccn1)c1cc(-c2cccc(Br)c2)nc2ccccc12 | i | -4.0 | i | i | i | x | x | x
CC(C)CCn1c(=O)c2ccccc2n2c(CN(C)Cc3ccccc3)nnc12 | i | -11.3 | i | i | i | i | i | i
Cc1ccc(Cn2ccc(NC(=O)c3cc(CC(C)C)on3)n2)cc1 | i | -10.8 | i | i | i | i | i | i
CCCC(C)c1nnc(NC(=O)CCS(=O)(=O)c2ccccc2)s1 (stereo not given) | i | -5.1 | i | i | i | i | i | i
Cc1cc2nc(-c3ccc4c(c3)CCC4)ccn2n1 | i | -17.5 | i | i | i | i | i | i
COCCN(Cc1nc(C(c2ccccc2)c2ccccc2)no1)C(C)C | i | -4.0 | i | i | -8.66* | i | i | i
O=C(OCC1OC2C(Oc3nc(=O)ccn32)C1O)c1ccccc1 (stereo not given) | i | -8.3 | i | i | i | x | x | x
Cc1ccc(N2C(=O)CSC2c2ccc3c(c2)OCO3)cc1 (stereo not given) | i | -7.8 | i | i | i | x | x | x
SMILES | KCNQ1 act | hERG rescue | KCNQ1 inh | KCNK3 inh | KCNK9 inh | KCNK9 block conf | Kir21 sel | HEK293 Tl ctr
CCOC(=O)C1=C(CC)Nc2ccccc2N=C1NC(=O)c1cc(C)on1 | x | x | x | i | x | x | x | x
COc1ccc(S(=O)(=O)NCCc2nnc3ccc(SCc4cccnc4)nn23)cc1 | i | -20.6 | i | i | i | x | x | x
COCCOc1cc(NC(=O)c2sccc2Oc2ccc([N+](=O)[O-])cc2F)c(Cl)cc1Cl | i | -5.3 | 9* | i | i | i | i | i
CCOC(=O)c1cc(-c2ccccc2)sc1NC(=O)C(C)Sc1nnnn1C (stereo not given) | i | -14.2 | i | i | -16.9* | 61.0%* | i | 36.5%*
O=S(=O)(Cc1ccccc1)Oc1ccccc1 | i | -5.8 | i | i | i | x | x | x
CCOC(=O)c1cc2[nH]c3ccccc3c2[n+](-c2ccc([N+](=O)[O-])cc2)c1N | i | -8.2 | i | i | i | x | x | x
COCCn1c(SCc2cc(=O)n3cc(C)ccc3n2)nc2ccccc2c1=O | i | -6.8 | i | x | i | x | x | x
O=C(NCCN1CCOCC1)c1cc(-c2ccc(Br)cc2)on1 | i | -9.6 | i | i | -11.9* | i | i | i
O=C(O)c1cc(NN=Nc2ccc(Br)cc2)cc([N+](=O)[O-])c1 | i | -11.4 | i | i | i | i | i | i
CCN1CCN(CCNC(=O)c2ccc(CS(=O)c3ccc(Br)cc3)o2)CC1 (stereo not given) | i | -8.5 | i | i | i | x | x | x
Cc1nn(-c2ccccc2)c(C)c1C(=O)OC(C)C(=O)NC1CCCCC1C (stereo not given) | x | x | x | i | x | x | x | x
CCC(C)NC(=O)C1(O)c2ccccc2NC(=O)N1c1ccc(C)c(C)c1 (stereo not given) | i | -7.9 | i | i | i | x | x | x
C=CCOc1ccc(/C=C2\SC(=S)N(C(C(=O)O)c3ccccc3)C2=O)cc1 (stereo not given) | i | -22.5 | i | i | i | i | i | i
